# Test results: ChEMBL document CHEMBL1949580, “Multi-component synthesis and in vitro and in vivo anticancer activity of novel arylmethylene bis-isoxazolo[4,5-b]pyridine-N-oxides” (Eur J Med Chem, 2012)
# Legend:
# HeLa = test: Cytotoxicity against human HeLa cells after 48 hrs by MTT assay; type: functional, cell-based
# Summary of the method: (§1)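 Cells in medium with 10% FBS, 5% CO₂, 37 °C, seeded from a 1 × 10⁵ cells/mL suspension. Test solutions from DMSO stocks (final <1% DMSO) added after 24 h. Exposure 48 h, then MTT 2.5 mg/mL for 2 h, formazan dissolved in DMSO, read at 490 nm. IC₅₀ is 50% OD reduction versus untreated, from dose-response curves. Mean of three independent determinations.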
# MCF7 = test: Cytotoxicity against human MCF7 cells after 48 hrs by MTT assay; type: functional, cell-based; conditions: MCF7, 48 h; summary of the method: as §1
# [1] = Cytotoxicity against […] after 48 hrs by MTT assay; type: functional, cell-based; conditions: Mus musculus, Ehrlich; summary of the method: as §1
# Mus musculus [2] = test: Toxicity in human EAC cells xenografted Swiss albino mouse liquid tumor model assessed as change in monocytes cell count at 10 mg/kg, ip qd for 9 days (reference value: 2.4 +/- 0.12 %); type: organism-based, Ehrlich; parameters: dose 10 mg/kg, route intraperitoneal; conditions: in vivo, 216 h
# Mus musculus [3] = test: Toxicity in human EAC cells xenografted Swiss albino mouse liquid tumor model assessed as change in RBC cell count at 10 mg/kg, ip qd for 9 days (reference value: 2.74 +/- 0.081 million/mm3); type: organism-based, Ehrlich; parameters: dose 10 mg/kg, route intraperitoneal; conditions: in vivo, 216 h
# [4] = Anticancer activity against […] xenografted in Swiss albino mouse liquid tumor model assessed as packed cell volume at 5 mg/kg, ip qd for 9 days measured after 14 days by trypan blue staining (reference value: 2.75 +/- 0.49 mm); type: functional, Ehrlich; conditions: route intraperitoneal
# Summary of the method: (§2)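 EAC cells (0.2 mL of 2 × 10⁶ cells/mouse) injected ip on day 0. Daily ip dosing began 24 h later. Ten mice per group. Tumor volume, packed cell volume and viable tumor cell count read by Trypan blue method, alongside body weight. Values are mean ± SEM versus tumor control. Cisplatin 5 mg/kg served as the positive control.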
# [5] = Antitumor activity against […] xenografted in Swiss albino mouse liquid tumor model assessed as change in body weight at 10 mg/kg, ip qd for 9 days measured after 14 days (reference value: 12.2 +/- 0.75 g); type: functional, Ehrlich; conditions: route intraperitoneal; summary of the method: as §2
# [6] = Anticancer activity against […] xenografted in Swiss albino mouse liquid tumor model assessed as tumor volume at 5 mg/kg, ip qd for 9 days measured after 14 days (reference value: 12.1 +/- 0.89 mL); type: functional, Ehrlich; conditions: route intraperitoneal; summary of the method: as §2
# Mus musculus [7] = test: Toxicity in human EAC cells xenografted Swiss albino mouse liquid tumor model assessed as change in lymphocyte cell count at 10 mg/kg, ip qd for 9 days (reference value: 23 +/- 0.567 %); type: organism-based, Ehrlich; parameters: dose 10 mg/kg, route intraperitoneal; conditions: in vivo, 216 h
# Mus musculus [8] = test: Toxicity in human EAC cells xenografted Swiss albino mouse liquid tumor model assessed as change in RBC cell count at 5 mg/kg, ip qd for 9 days (reference value: 2.74 +/- 0.081 million/mm3); type: organism-based, Ehrlich; parameters: dose 5 mg/kg, route intraperitoneal; conditions: in vivo, 216 h
# Mus musculus [9] = test: Toxicity in human EAC cells xenografted Swiss albino mouse liquid tumor model assessed as change hemoglobin level at 5 mg/kg, ip qd for 9 days (reference value: 5.75 +/- 0.655 mg); type: organism-based, Ehrlich; parameters: dose 5 mg/kg, route intraperitoneal; conditions: in vivo, 216 h
# [10] = Anticancer activity against […] xenografted in Swiss albino mouse liquid tumor model assessed as increase in host lifespan at 5 mg/kg, ip qd for 9 days measured after 14 days; type: functional, Ehrlich; conditions: route intraperitoneal
# [11] = Anticancer activity against […] xenografted in Swiss albino mouse liquid tumor model assessed as tumor volume at 10 mg/kg, ip qd for 9 days measured after 14 days (reference value: 12.1 +/- 0.89 mL); type: functional, Ehrlich; conditions: route intraperitoneal; summary of the method: as §2
# Mus musculus [12] = test: Toxicity in […] xenografted Swiss albino mouse liquid tumor model assessed as change WBC cell count at 5 mg/kg, ip qd for 9 days (reference value: 20.6 +/- 0.545 10^3/mm3); type: organism-based, Ehrlich; parameters: dose 5 mg/kg, route intraperitoneal; conditions: in vivo, 216 h
# [13] = Anticancer activity against […] xenografted in Swiss albino mouse liquid tumor model assessed as host survival at 10 mg/kg, ip qd for 9 days (reference value: 13.7 +/- 0.03 days); type: functional, Ehrlich; conditions: route intraperitoneal
# [14] = Antitumor activity against […] xenografted in Swiss albino mouse liquid tumor model assessed as change in body weight at 5 mg/kg, ip qd for 9 days measured after 14 days (reference value: 12.2 +/- 0.75 g); type: functional, Ehrlich; conditions: route intraperitoneal; summary of the method: as §2
# Mus musculus [15] = test: Toxicity in […] xenografted Swiss albino mouse liquid tumor model assessed as change hemoglobin level at 10 mg/kg, ip qd for 9 days (reference value: 5.75 +/- 0.655 mg); type: organism-based, Ehrlich; parameters: dose 10 mg/kg, route intraperitoneal; conditions: in vivo, 216 h
# [16] = Anticancer activity against […] xenografted in Swiss albino mouse liquid tumor model assessed as viable tumor cells per 10^7 cells at 10 mg/kg, ip qd for 9 days measured after 14 days by trypan blue staining (reference value: 6.39 +/- 0.51 10^7/mL); type: functional, Ehrlich; conditions: route intraperitoneal; summary of the method: as §2
# Mus musculus [17] = test: Toxicity in […] xenografted Swiss albino mouse liquid tumor model assessed as change in monocytes cell count at 5 mg/kg, ip qd for 9 days (reference value: 2.4 +/- 0.12 %); type: organism-based, Ehrlich; parameters: dose 5 mg/kg, route intraperitoneal; conditions: in vivo, 216 h
# Mus musculus [18] = test: Toxicity in human EAC cells xenografted Swiss albino mouse liquid tumor model assessed as change in neutrophil cell count at 10 mg/kg, ip qd for 9 days (reference value: 73 +/- 1.25 %); type: organism-based, Ehrlich; parameters: dose 10 mg/kg, route intraperitoneal; conditions: in vivo, 216 h
# [19] = Anticancer activity against […] xenografted in Swiss albino mouse liquid tumor model assessed as increase in host lifespan at 10 mg/kg, ip qd for 9 days measured after 14 days; type: functional, Ehrlich; conditions: route intraperitoneal
# Mus musculus [20] = test: Toxicity in […] xenografted Swiss albino mouse liquid tumor model assessed as change WBC cell count at 10 mg/kg, ip qd for 9 days (reference value: 20.6 +/- 0.545 10^3/mm3); type: organism-based, Ehrlich; parameters: dose 10 mg/kg, route intraperitoneal; conditions: in vivo, 216 h
# [21] = Anticancer activity against […] xenografted in Swiss albino mouse liquid tumor model assessed as packed cell volume at 10 mg/kg, ip qd for 9 days measured after 14 days by trypan blue staining (reference value: 2.75 +/- 0.49 mm); type: functional, Ehrlich; conditions: route intraperitoneal; summary of the method: as §2
# Mus musculus [22] = test: Toxicity in human EAC cells xenografted Swiss albino mouse liquid tumor model assessed as change in lymphocyte cell count at 5 mg/kg, ip qd for 9 days (reference value: 23 +/- 0.567 %); type: organism-based, Ehrlich; parameters: dose 5 mg/kg, route intraperitoneal; conditions: in vivo, 216 h
# [23] = Anticancer activity against […] xenografted in Swiss albino mouse liquid tumor model assessed as host survival at 5 mg/kg, ip qd for 9 days (reference value: 13.7 +/- 0.03 days); type: functional, Ehrlich; conditions: route intraperitoneal
# Mus musculus [24] = test: Toxicity in human EAC cells xenografted Swiss albino mouse liquid tumor model assessed as change in neutrophil cell count at 5 mg/kg, ip qd for 9 days (reference value: 73 +/- 1.25 %); type: organism-based, Ehrlich; parameters: dose 5 mg/kg, route intraperitoneal; conditions: in vivo, 216 h
# [25] = Anticancer activity against […] xenografted in Swiss albino mouse liquid tumor model assessed as viable tumor cells per 10^7 cells at 5 mg/kg, ip qd for 9 days measured after 14 days by trypan blue staining (reference value: 6.39 +/- 0.51 10^7/mL); type: functional, Ehrlich; conditions: route intraperitoneal; summary of the method: as §2
structure (smiles),measurement,setting,value
COc1ccc(-c2c[n+]([O-])c3c(C)noc3c2C(c2ccccc2)c2c(-c3ccc(OC)cc3)c[n+]([O-])c3c(C)noc23)cc1,IC50,HeLa,47.9 µg/mL
same,IC50,MCF7,46 µg/mL
same,IC50,[1],41.7 µg/mL
Cc1noc2c(C(c3ccccc3)c3c(-c4ccccc4)c[n+]([O-])c4c(C)noc34)c(-c3ccccc3)c[n+]([O-])c12,IC50,HeLa,28.6 µg/mL
same,IC50,MCF7,31.9 µg/mL
same,IC50,[1],26.6 µg/mL
same,Activity,Mus musculus [2],1.6%
same,Activity,Mus musculus [3],3.88 million/mm3
same,Activity,[4],1.25 mm
same,Activity,[5],7.7 g
same,Activity,[6],7.61 mL
same,Activity,Mus musculus [7],49%
same,Activity,Mus musculus [8],3.02 million/mm3
same,Activity,Mus musculus [9],8.08 mg
same,Activity,[10],19.7%
same,Activity,[11],4.5 mL
same,Activity,Mus musculus [12],18.48 ×10³ /mm3
same,MST,[13],22.1 days
same,Activity,[14],10.41 g
same,Activity,Mus musculus [15],9.3 mg
same,Activity,[16],3.27 ×10⁷ /ml
same,Activity,Mus musculus [17],2%
same,Activity,Mus musculus [18],39%
same,Activity,[19],61.31%
same,Activity,Mus musculus [20],13.92 ×10³ /mm3
same,Activity,[21],0.94 mm
same,Activity,Mus musculus [22],31%
same,MST,[23],16.4 days
same,Activity,Mus musculus [24],54%
same,Activity,[25],4.05 ×10⁷ /ml
Cc1ccccc1C(c1c(-c2ccccc2)c[n+]([O-])c2c(C)noc12)c1c(-c2ccccc2)c[n+]([O-])c2c(C)noc12,IC50,HeLa,62.4 µg/mL
same,IC50,MCF7,60.7 µg/mL
same,IC50,[1],65.1 µg/mL
COc1ccccc1C(c1c(-c2ccccc2)c[n+]([O-])c2c(C)noc12)c1c(-c2ccccc2)c[n+]([O-])c2c(C)noc12,IC50,HeLa,65.5 µg/mL
same,IC50,MCF7,57.3 µg/mL
same,IC50,[1],51.8 µg/mL
Cc1noc2c(C(c3ccccc3Cl)c3c(-c4ccccc4)c[n+]([O-])c4c(C)noc34)c(-c3ccccc3)c[n+]([O-])c12,IC50,HeLa,79 µg/mL
same,IC50,MCF7,72.1 µg/mL
same,IC50,[1],70.4 µg/mL
Cc1noc2c(C(c3ccc(Cl)cc3)c3c(-c4ccccc4)c[n+]([O-])c4c(C)noc34)c(-c3ccccc3)c[n+]([O-])c12,IC50,HeLa,70.7 µg/mL
same,IC50,MCF7,74.3 µg/mL
same,IC50,[1],60.6 µg/mL
Cc1ccc(-c2c[n+]([O-])c3c(C)noc3c2C(c2ccccc2)c2c(-c3ccc(C)cc3)c[n+]([O-])c3c(C)noc23)cc1,IC50,HeLa,42 µg/mL
same,IC50,MCF7,44.3 µg/mL
same,IC50,[1],48.4 µg/mL
Cc1noc2c(C(c3ccccc3)c3c(-c4ccccc4O)c[n+]([O-])c4c(C)noc34)c(-c3ccccc3O)c[n+]([O-])c12,IC50,HeLa,32.8 µg/mL
same,IC50,MCF7,33.5 µg/mL
same,IC50,[1],36.3 µg/mL
same,Activity,Mus musculus [2],1.9%
same,Activity,Mus musculus [3],3.3 million/mm3
same,Activity,[4],2.13 mm
same,Activity,[5],8.89 g
same,Activity,[6],10.69 mL
same,Activity,Mus musculus [7],40%
same,Activity,Mus musculus [8],2.72 million/mm3
same,Activity,Mus musculus [9],5.96 mg
same,Activity,[10],8.02%
same,Activity,[11],8.29 mL
same,Activity,Mus musculus [12],19.9 ×10³ /mm3
same,MST,[13],18 days
same,Activity,[14],11 g
same,Activity,Mus musculus [15],7.02 mg
same,Activity,[16],4.07 ×10⁷ /ml
same,Activity,Mus musculus [17],2.3%
same,Activity,Mus musculus [18],51%
same,Activity,[19],31.38%
same,Activity,Mus musculus [20],18.8 ×10³ /mm3
same,Activity,[21],1.69 mm
same,Activity,Mus musculus [22],26%
same,MST,[23],14.8 days
same,Activity,Mus musculus [24],65%
same,Activity,[25],5.21 ×10⁷ /ml
Cc1noc2c(C(c3ccccc3)c3c(-c4ccc(Cl)cc4)c[n+]([O-])c4c(C)noc34)c(-c3ccc(Cl)cc3)c[n+]([O-])c12,IC50,HeLa,70.2 µg/mL
same,IC50,MCF7,79 µg/mL
same,IC50,[1],78.3 µg/mL
Cc1noc2c(C(c3ccccc3)c3c(-c4ccc([N+](=O)[O-])cc4)c[n+]([O-])c4c(C)noc34)c(-c3ccc([N+](=O)[O-])cc3)c[n+]([O-])c12,IC50,HeLa,80 µg/mL
same,IC50,MCF7,76.2 µg/mL
same,IC50,[1],75.5 µg/mL
